Reference: ChEMBL document CHEMBL4251735, “New Hybrids Derived from Podophyllic Aldehyde and Diterpenylhydroquinones with Selectivity toward Osteosarcoma Cells” (ACS Med Chem Lett, 2018)
Activity calls are given as the source filed them. No cut-off for these calls is given here.

Key:
HT-29 [1] = assay: Cytotoxicity against human HT-29 cells after 72 hrs by MTT assay; format: functional, cell-based; details: for IC50: HT-29, 72 h
Procedure, shortened: (§1)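 MTT viability assay after 72 h incubation; IC50 reported as mean ± error from viability curves.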

MG-63 [2] = assay: Cytotoxicity against human MG63 cells after 72 hrs by MTT assay; format: functional, cell-based; details: for IC50: MG-63, 72 h; procedure, shortened: as §1
MCF7 [3] = assay: Cytotoxicity against human MCF7 cells after 72 hrs by MTT assay; format: functional, cell-based; details: for IC50: MCF7, 72 h; procedure, shortened: as §1
MG-63 [4] = assay: Cell cycle arrest in human MG63 cells assessed as reduction in accumulation at S-phase at 1 uM after 24 hrs by propidium iodide staining based flow cytometric analysis relative to control; format: functional; parameters: scale not given: the % may be the effect or the level left
Procedure, shortened: (§2)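 MG-63 osteosarcoma cells exposed to test agent at 1 µM for 24 h, with a DMSO vehicle control (<0.001%). DNA content was measured by fluorescence flow cytometry, and cells were assigned to G0/G1, S and G2/M phases as percentage of the population. Significance versus control was tested at p < 0.001.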

MG-63 [5] = assay: Induction of apoptosis in human MG63 cells assessed as total apoptotic cells at 1 uM after 24 hrs by annexin-V-FITC/propidium iodide staining based flow cytometric analysis (reference value: 10.42%); format: functional
MG-63 [6] = assay: Cytotoxicity against human MG63 cells after 24 hrs by annexin-V-FITC/propidium iodide staining based flow cytometric method; format: functional, cell-based; details: MG-63, 24 h
Procedure, shortened: (§3)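 Flow cytometric cytotoxicity measured after 24 h exposure; IC50 derived. Viability was also plotted against drug concentrations from 0.1 to 100 µM over 24 h in HT-29, MCF-7 and MG-63.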

MG-63 [7] = assay: Cell cycle arrest in human MG63 cells assessed as increase in accumulation at G2/M phase at 1 uM after 24 hrs by propidium iodide staining based flow cytometric analysis relative to control; format: functional
Procedure, shortened: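 MG-63 cells incubated 24 h with compound at 1 µM alongside vehicle control (DMSO, <0.001%); DNA content measured by fluorescence flow cytometry, giving percentages of cells in G0/G1, S and G2/M; significance versus control tested at p < 0.001.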

MG-63 [8] = assay: Induction of apoptosis in human MG63 cells assessed as increase in late apoptotic cells at 1 uM after 24 hrs by annexin-V-FITC/propidium iodide staining based flow cytometric analysis; format: functional, cell-based
Procedure, shortened: (§4)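 Apoptosis was assessed in MG-63 cells treated for 24 h at 1 µM, alongside a DMSO vehicle control (<0.001%). Cells were stained with annexin V and PI and analysed by flow cytometry. Populations were classed as early apoptotic (annexin+/PI-), late apoptotic/dead (annexin+/PI+) or living (annexin-/PI-). Total annexin+ percentage and the PI-/PI+ ratio were reported.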

MG-63 [9] = assay: Induction of apoptosis in human MG63 cells assessed as increase in early apoptotic cells at 1 uM after 24 hrs by annexin-V-FITC/propidium iodide staining based flow cytometric analysis; format: functional, cell-based; procedure, shortened: as §4
MCF7 [10] = assay: Cytotoxicity against human MCF7 cells after 24 hrs by annexin-V-FITC/propidium iodide staining based flow cytometric method; format: functional, cell-based; details: MCF7, 24 h; procedure, shortened: as §3
MG-63 [11] = assay: Cell cycle arrest in human MG63 cells assessed as reduction in accumulation at G0/G1-phase at 1 uM after 24 hrs by propidium iodide staining based flow cytometric analysis relative to control; format: functional; parameters: scale not given: the % may be the effect or the level left; procedure, shortened: as §2
HT-29 [12] = assay: Cytotoxicity against human HT-29 cells after 24 hrs by annexin-V-FITC/propidium iodide staining based flow cytometric method; format: functional, cell-based; details: HT-29, 24 h; procedure, shortened: as §3
MG-63 [13] = assay: Induction of apoptosis in human MG63 cells assessed as viable cells at 1 uM after 24 hrs by annexin-V-FITC/propidium iodide staining based flow cytometric analysis (reference value: 89.58%); format: functional; details: MG-63, 24 h, read-out: Activity

SMILES	Activity (HT-29 [1])	Activity (MG-63 [2])	Activity (MCF7 [3])	Activity (MG-63 [4])	Activity (MG-63 [5])	IC50 (MG-63 [6])	IC50 (HT-29 [1])	Activity (MG-63 [7])	IC50 (MG-63 [2])	Activity (MG-63 [8])	Activity (MG-63 [9])	IC50 (MCF7 [10])	Activity (MG-63 [11])	IC50 (MCF7 [3])	IC50 (HT-29 [12])	viability at 1 µM (MG-63 [13])	fold change (FC) (MG-63 [7])
C=C1CCC2[C@](C)(CCC[C@]2(C)C(=O)OCCCCCCBr)[C@H]1CCc1ccc2c(OC(C)=O)ccc(OC(C)=O)c2c1 (stereo partly drawn)	Active	Active	Active														
C=C1CCC2[C@](C)(CCC[C@]2(C)C(=O)OCc2ccc(CBr)cc2)[C@H]1CCc1ccc2c(OC(C)=O)ccc(OC(C)=O)c2c1 (stereo partly drawn)	Active	Active	Active														
COC(=O)[C@@H]1C(C=O)=Cc2cc3c(cc2[C@H]1c1cc(OC)c(OC)c(OC)c1)OCO3 [PODOPHYLLIC ALDEHYDE]				100%	48.08%	1230 nM	29 nM	Active	60 nM	Active	Active	> 100000 nM	100%	480 nM	> 100000 nM	51.9%	
C=C1CCC2[C@](C)(CCC[C@]2(C)C(=O)OC)[C@H]1CCc1ccc2c(OC(C)=O)ccc(OC(C)=O)c2c1 (stereo partly drawn)						1160 nM	18 nM	Active	410 nM			29900 nM		15 nM	5650 nM		
COc1cc([C@@H]2c3cc4c(cc3[C@H](O)[C@H]3COC(=O)[C@H]23)OCO4)cc(OC)c1OC [PODOFILOX]					48.56%	18300 nM	66 nM	Active	7 nM			> 100000 nM		28 nM	> 100000 nM	51.4%	
C=C1CCC2[C@](C)(CCC[C@]2(C)C(=O)OCCCCCCOC(=O)[C@@H]2C(C=O)=Cc3cc4c(cc3[C@H]2c2cc(OC)c(OC)c(OC)c2)OCO4)[C@H]1CCc1ccc2c(OC(C)=O)ccc(OC(C)=O)c2c1 (stereo partly drawn)					11.24%	44600 nM	1910 nM		2060 nM			> 100000 nM		1000 nM	57600 nM	88.8%	
C=C1CCC2[C@](C)(CCC[C@]2(C)C(=O)OCc2ccc(COC(=O)[C@@H]3C(C=O)=Cc4cc5c(cc4[C@H]3c3cc(OC)c(OC)c(OC)c3)OCO5)cc2)[C@H]1CCc1ccc2c(OC(C)=O)ccc(OC(C)=O)c2c1 (stereo partly drawn)				100%	89.96%	500 nM	1440 nM		150 nM	Active	Active	> 100000 nM	100%	1030 nM	> 100000 nM	10%	5
C=C1CCC2[C@](C)(CCC[C@]2(C)C(=O)OCCCBr)[C@H]1CCc1ccc2c(OC(C)=O)ccc(OC(C)=O)c2c1 (stereo partly drawn)	Active	Active	Active														
C=C1CCC2[C@](C)(CCC[C@]2(C)C(=O)OCCCOC(=O)[C@@H]2C(C=O)=Cc3cc4c(cc3[C@H]2c2cc(OC)c(OC)c(OC)c2)OCO4)[C@H]1CCc1ccc2c(OC(C)=O)ccc(OC(C)=O)c2c1 (stereo partly drawn)					25.03%	58200 nM	1510 nM	Active	2230 nM			> 100000 nM		2210 nM	> 100000 nM	75%	
